Data set [1] concerns the target T1, CB1 (Homo sapiens, UniProt P21554). Format: cell-based.
For data set [2], the target named is T1, CB1. The data set can be described thus: Radioligand displacement of [3H]1. The format is binding. On the technique in general: In a radioligand displacement assay an active substance lowers the binding of a labelled ligand.
Data set [3] has as its system MDCK-mdr1 cells. The data set can be described thus: MDCK-mdr1 transport assay. The format is in vitro ADME, Canine. The settings on record: 3.16 µM apical, 1 hr at 37°C. A digest of the protocol: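 MDCK-mdr1 cells grown on permeable filter inserts for 4 days to confluence. Test compound applied apically at 3.16 µM, incubated 1 hr at 37°C, alongside two reference CB1 antagonists as controls. Apical and basolateral samples dried under nitrogen and quantified by LC-MS/MS (MRM) using a 0.1% formic acid water/methanol gradient at 0.5 mL/min. Read-out is the percentage transported across the monolayer.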

The Ki is a measure of affinity in units of concentration, obtained from inhibition or displacement.

T1 sequence (P21554 whole entry, species assumed): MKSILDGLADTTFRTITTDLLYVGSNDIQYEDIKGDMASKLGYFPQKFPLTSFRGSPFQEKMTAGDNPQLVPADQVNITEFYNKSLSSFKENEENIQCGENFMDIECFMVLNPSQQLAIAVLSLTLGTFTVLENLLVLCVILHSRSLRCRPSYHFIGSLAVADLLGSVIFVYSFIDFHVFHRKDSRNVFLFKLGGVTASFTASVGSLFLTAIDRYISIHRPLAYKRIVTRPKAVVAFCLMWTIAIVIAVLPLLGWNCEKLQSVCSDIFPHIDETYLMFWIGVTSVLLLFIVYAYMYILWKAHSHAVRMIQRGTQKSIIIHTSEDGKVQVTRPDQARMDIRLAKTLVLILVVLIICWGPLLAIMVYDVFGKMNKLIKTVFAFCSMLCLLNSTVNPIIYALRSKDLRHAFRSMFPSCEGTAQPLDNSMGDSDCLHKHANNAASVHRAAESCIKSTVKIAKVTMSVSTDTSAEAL

Regarding `Cc1c(C(=O)Nc2ccncc2)nn(-c2ccc(Cl)cc2Cl)c1-c1ccc(Cl)cc1` [Compound 5], in data set [1], the Kb worked out at 117 nM.

With `Cc1c(C(=O)Nc2cc[n+](C)cc2)nn(-c2ccc(Cl)cc2Cl)c1-c1ccc(Cl)cc1` [Compound 6], the Kb in data set [1] was greater than 10000 nM.

Turning to `Cc1c(C(=O)Nc2cc[n+]([O-])cc2)nn(-c2ccc(Cl)cc2Cl)c1-c1ccc(Cl)cc1` [Compound 7], the Kb in data set [1] amounted to 1390 nM.

The molecule `Cc1ccc(NC(=O)c2nn(-c3ccc(Cl)cc3Cl)c(-c3ccc(Cl)cc3)c2C)cn1` [Compound 8] showed a Kb in data set [1] of 384 nM.

The molecule `Cc1c(C(=O)Nc2ccc(C)[n+](C)c2)nn(-c2ccc(Cl)cc2Cl)c1-c1ccc(Cl)cc1` [Compound 9] yielded a Kb in data set [1] of 8410 nM.

In turn, `Cc1c(C(=O)Nc2ccc(C)[n+]([O-])c2)nn(-c2ccc(Cl)cc2Cl)c1-c1ccc(Cl)cc1` [Compound 10] displayed a Kb in data set [1] of 1200 nM.

`Cc1ccc(NC(=O)c2nn(-c3ccc(Cl)cc3Cl)c(-c3ccc(Cl)cc3)c2C)nc1` [Compound 11] displayed a Kb in data set [1] of 980 nM.

For the molecule `Cc1ccc(NC(=O)c2nn(-c3ccc(Cl)cc3Cl)c(-c3ccc(Cl)cc3)c2C)[n+](C)c1` [Compound 12], the Kb in data set [1] was 8590 nM.

`Cc1ccc(NC(=O)c2nn(-c3ccc(Cl)cc3Cl)c(-c3ccc(Cl)cc3)c2C)[n+]([O-])c1` [Compound 13] registered a Kb in data set [1] of 4580 nM.

`Cc1c(C(=O)N[C@H]2CC[C@H](NS(N)(=O)=O)CC2)nn(-c2ccc(Cl)cc2Cl)c1-c1ccc(Cl)cc1` [Compound 18] came in with a Kb in data set [1] of 9430 nM.

Consider `Cc1c(C(=O)NCC2CCC(CN)CC2)nn(-c2ccc(Cl)cc2Cl)c1-c1ccc(Cl)cc1` (stereo not shown) [Compound 19], for which, in data set [1], the Kb came out at 3760 nM.

As for `Cc1c(C(=O)NCC2CCC(CNS(C)(=O)=O)CC2)nn(-c2ccc(Cl)cc2Cl)c1-c1ccc(Cl)cc1` (stereo not shown) [Compound 20], in data set [2], the Ki was roughly 10 nM.

As to `Cc1c(C(=O)NC[C@H]2CC[C@@H](CNS(C)(=O)=O)CC2)nn(-c2ccc(Cl)cc2Cl)c1-c1ccc(Cl)cc1` [Compound 22], the “transport from apical to basal side of the membrane” value (“transport from apical to basal side” below) in data set [3] is “less than 1%”.

For `Cc1c(C(=O)NC[C@H]2CC[C@@H](CNS(N)(=O)=O)CC2)nn(-c2ccc(Cl)cc2Cl)c1-c1ccc(Cl)cc1` [Compound 23], in data set [3], the “transport from apical to basal side” value is “less than 1%”.

On to `CCNC1(C(N)=O)CCN(c2ncnc3c2nc(-c2ccccc2Cl)n3-c2ccc(Cl)cc2)CC1` [otenabant, reference compound], for which, in data set [3], the “transport from apical to basal side” value was ~ 90%.

On to `Cc1c(C(=O)NN2CCCCC2)nn(-c2ccc(Cl)cc2Cl)c1-c1ccc(Cl)cc1` [rimonabant, reference compound], for which, in data set [3], the “transport from apical to basal side” value is recorded as ~ 15%.

These data come from paper PMC3171605 (Bioorganic & medicinal chemistry letters, 2011).
